Compounds with a hit are over-represented: about 3.1% of the library has one in this group of screens.
GalR3 antag: antagonists of human GalR3. inhibition, % at 3 µM. HEK293 GalR3-CNG cAMP membrane potential fluorescence; galR3 body fused to GalR1 C-terminus. 360,000 tested, 0.44% active. O60755. AID 651719;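 active = inhibition above the screen-wide average plus 3 SD, cut at about 13% in these data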;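 also: forskolin and galanin both at EC90 stimulate the cells; cAMP rise reported by CNG channel membrane potential dye signal; 0% = forskolin plus galanin with DMSO and 100% = forskolin alone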
GPR7 antag: blocks human GPR7 receptor signaling. P48145. GPR7-expressing cells, fluorescence antagonist assay. inhibition, % at 4.4 µM. 290,000 tested, 1.1% active. AID 1861; in the data active = inhibition above about 16%, passing the limit was not always enough;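 also: cells stimulated with the agonist NPW; 0% = agonist with vehicle and 100% = vehicle without agonist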
CHO parental Ca: counter-screen for OX1R antagonists: effect in parental CHO cells | parental CHO-K1, ATP-induced calcium, Fluo-8 fluorescence | inhibition, % at 5.6 µM | 330,000 tested, 0.63% active | AID 463079;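 active = inhibition above that plate's mean sample inhibition plus 3 SD, cut at about 26% in these data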;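 also: 0% = ATP-challenged DMSO wells and 100% = DMSO wells without ATP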
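Measured by: calcium-sensitive Fluo-8 fluorescence / Test system: CHO parental line / Controls: ATP-challenged DMSO wells low, unchallenged DMSO wells high / Measure: % inhibition / Compound: single nominal dose of 5.6 µM per compound / Replicates: single well per compound, no replicates / Reagent: ATP as calcium-mobilizing challenge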
OX1R antag-1: blocks the human orexin 1 receptor; O43613; OX1R-expressing cells, FRET antagonist read-out; inhibition, % at 6.6 µM; 330,000 tested, 1.8% active; AID 485270; in the data active = inhibition mostly above about 38%, no sharp cut-off; inactive = mostly below about 40%;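 also: 0% = agonist challenge alone and 100% = reference antagonist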
Target sequence (O43613 whole entry, looked up): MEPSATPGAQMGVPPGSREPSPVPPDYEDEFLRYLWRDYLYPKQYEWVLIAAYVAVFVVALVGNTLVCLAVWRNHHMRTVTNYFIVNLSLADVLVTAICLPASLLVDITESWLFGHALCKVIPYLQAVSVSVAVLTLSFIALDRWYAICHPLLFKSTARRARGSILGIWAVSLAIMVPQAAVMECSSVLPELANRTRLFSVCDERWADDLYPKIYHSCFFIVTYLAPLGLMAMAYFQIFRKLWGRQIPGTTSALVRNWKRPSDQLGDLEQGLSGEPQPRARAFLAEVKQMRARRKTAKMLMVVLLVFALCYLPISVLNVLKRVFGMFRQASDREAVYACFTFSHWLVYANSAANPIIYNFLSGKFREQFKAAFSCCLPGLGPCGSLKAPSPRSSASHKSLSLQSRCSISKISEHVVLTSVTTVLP
OX1R antag-2: antagonists of human orexin 1 receptor. O43613. CHO/OX1R cells, Fluo-8 calcium fluorescence, orexin A. inhibition, % at 5 µM. 330,000 tested, 0.43% active. AID 434989;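 active = inhibition above its plate's threshold, mean inhibition of all tested compounds on the plate plus 3 SD, cut at about 37% in these data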;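 also: 0% = orexin A challenge wells and 100% = SB-334867-A antagonist wells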
* hit, by the source's call; / = no result shown; + = active, no number.

SMILES	GalR3 antag	GPR7 antag	CHO parental Ca	OX1R antag-1	OX1R antag-2
O=C(N/N=C/c1ccc([N+](=O)[O-])s1)C(O)c1ccccc1 (centres undefined)	-2.8	-6.2	-6.2	56.1*	-4.7
O=C(NCc1ccccc1)C1c2ccccc2OCC(=O)N1Cc1cccnc1 (centres undefined)	-6.0	/	/	/	/
N#C/C(=C/c1ccncc1)c1nc2ccccc2s1	1.7	0.6	43.8*	14.8	50.6*
CC(NC(=O)Cn1ncc(Cl)c(Cl)c1=O)C12CC3CC(CC(C3)C1)C2 (centres undefined)	/	23.4*	11.5	21.2	26.5
O=C(Nc1ccc([N+](=O)[O-])cc1Cl)c1cc(Cl)ccc1O	-5.4	/	29.4	67.6*	33.3
Cc1cccc(NC(=O)C(=O)NNC(=O)c2ccc(C(C)(C)C)cc2)c1	-7.6	-15.1	93.8*	20.9	95.1*
Cc1ccc(N(CC(O)CN2CCOCC2)S(=O)(=O)c2ccc([N+](=O)[O-])cc2)cc1 (centres undefined)	-9.0	-5.4	-20.9	38.4*	-19.8
O=C(NCC1CCOCC1)C1Cc2c(-c3ccccc3Oc3ccccc3)ccnc2O1 (centres undefined)	-1.9	/	/	/	/
Cc1noc(C)c1CSCC(=O)N1CCN(c2ccc(F)cc2)CC1	-4.4	-0.5	-4.3	17.6	-20.4
O=C(O)c1sccc1Oc1ccc(NS(=O)(=O)c2ccc(Cl)cc2)cc1	-7.9	-10.6	-2.2	-3.0	-8.1
O=C(Oc1c(Cl)cc(Cl)c2cccnc12)c1ccco1	-2.8	-9.6	33.6*	35.9	44.3
CC(C)(C)NC(=O)C(c1cccc2ccccc12)n1c(=O)c(-c2cc3ccccc3[nH]2)nc2ccccc21 (centres undefined)	-4.5	/	/	/	/
CCOC(=O)c1cccc(NC(=O)CCS(=O)(=O)c2ccc(Br)s2)c1	-5.8	-1.8	-17.3	45.7*	-10.5
COc1ccc(C(=O)NCCCN2CCOCC2)cc1	-2.7	-15.0	1.2	27.0	-7.0
Oc1ccc(/C=N/NC(=S)NCc2ccco2)cc1	1.9	10.8	-6.9	-6.6	-11.2
CCCCC(CC)CN=C(N)NC(N)=NCCCCCCN=C(N)NC(N)=NCC(CC)CCCC (centres undefined)	/	/	83.5*	34.4	79.1*
COCc1[nH]nc2c1C(c1cccc(C(F)(F)F)c1)N(c1ccc(OC)cc1)C2=O (centres undefined)	-2.3	/	/	/	/
COC(=O)c1ccsc1NS(C)(=O)=O	0.2	/	/	/	/
COc1ccc(NC(=O)C[C@H]2C(=O)N(c3ccc(OC)cc3)C[C@@H]2C)cc1	-7.7	/	/	/	/
O=C(Cc1ccc(F)cc1)Nc1nc(-c2ccc(F)c(F)c2)cs1	-7.7	8.7	/	/	/
NC(=O)CSc1nnc(-c2ccc([N+](=O)[O-])cc2)o1	0.0	-8.8	11.9	54.8*	-11.2
CC(C)C[C@H]1COc2cccc(F)c2S(=O)(=O)N1	-4.8	/	/	/	/
Cc1cc(-c2ccc(N=Nc3c(S(=O)(=O)O)cc4cc(S(=O)(=O)O)cc(N)c4c3O)c(C)c2)ccc1N=Nc1c(S(=O)(=O)O)cc2cc(S(=O)(=O)O)cc(N)c2c1O	/	/	-3.4	+	5.3
Cc1ccc(S(=O)(=O)CCc2nnc(N)s2)cc1C	1.0	-9.7	38.3*	17.7	0.7
COC(=O)c1ccccc1NC(=O)CSc1nc2cccnc2n1C	-2.0	3.9	-23.7	60.0	-10.9
CCCCNC(=O)C(NC(=O)c1ccccc1)C(=O)c1ccccc1 (centres undefined)	-1.3	/	/	/	/
CCOC(=O)/C(=C/C=C1\Sc2ccccc2N1CC)C(C)=O	/	10.7	28.1*	40.5	29.9
CCOC(=O)N/N=C/c1ccc(N(CC)CC)cc1O	-0.8	13.6	4.6	12.7	2.1
CC(=O)O[C@H]1CC[C@]2(C)C3CC[C@]4(C)[C@@H]([C@H](C)/C=C/[C@H](C)C(C)C)CC[C@H]4[C@@]34C=C[C@]2(C1)N(C(=O)c1ccccc1)O4 (some centres undefined)	-3.3	/	/	/	/
Cc1ccc(S(=O)(=O)NNC(=O)Nc2ccc(Cl)c(Cl)c2)cc1	-6.7	-0.7	21.9	194.2*	-6.6

Source: PubChem BioAssay
